The values below come from ChEMBL document CHEMBL3797104, “Triazole tethered C5-curcuminoid-coumarin based molecular hybrids as novel antitubulin agents: Design, synthesis, biological investigation and docking studies” (Eur J Med Chem, 2016).

Common to all, as to assay type: functional
A short description of experiment [1]: Cytotoxicity against human HCT116 cells assessed as growth inhibition at 50 uM after 48 hrs by SRB assay. Conditions: HCT-116, 48 h, read-out: GI. A digest of the protocol: (§1)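 Single-concentration screen at 50 µM. Cells grew 24 h at 37 °C, then had 48 h exposure in complete medium.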
A general note: The SRB assay estimates cell density from bound dye.

A short description of experiment [2]: Cytotoxicity against human COLO205 cells assessed as growth inhibition at 50 uM after 48 hrs by SRB assay. Conditions: COLO 205, 48 h, read-out: GI. A digest of the protocol: as §1
Experiment [3] in a line: Cytotoxicity against human THP1 cells assessed as growth inhibition at 50 uM after 48 hrs by SRB assay. Conditions: THP-1, 48 h, read-out: GI. A digest of the protocol:
as §1

A further experiment has as its system PC-3. In words: (§2) Cytotoxicity against human PC3 cells assessed as growth inhibition at 50 uM after 48 hrs by SRB assay. A digest of the protocol:
as §1

A short description of experiment [4]: as §2. Conditions: PC-3, 48 h, read-out: GI. A digest of the protocol:
as §1

Calls of active or inactive are those of the source. The rule behind the calls is not given here.

As for `COc1cc(/C=C/C(=O)/C=C/c2ccco2)ccc1OCc1cn(CCCOc2cc(=O)oc3ccccc23)nn1`, the inhibition of growth at 50 µM was determined as 51% in experiment [1], 59% in experiment [2] and 57% in experiment [3]. The “growth inhibition (GI)” value with PC-3 is “inactive”.
On to `COc1cc(/C=C/C(=O)/C=C/c2cccs2)ccc1OCc1cn(CCCCCOc2cc(=O)oc3ccccc23)nn1`, for which the results for the inhibition of growth at 50 µM in experiment [1], in experiment [2] and in experiment [3] were 31%, 30% and 34%, respectively. Besides, the “growth inhibition (GI)” value in the experiment on PC-3 is “inactive”.
For the molecule `COc1ccccc1/C=C/C(=O)/C=C/c1ccc(OCc2cn(CCCOc3cc(=O)oc4ccccc34)nn2)c(OC)c1`, the results for the inhibition of growth at 50 µM in experiment [1], in experiment [2] and in experiment [3] were 53%, 57% and 50%, respectively. In addition, in the experiment on PC-3, the “growth inhibition (GI)” value was “inactive”.
The corresponding values for `COc1ccccc1/C=C/C(=O)/C=C/c1ccc(OCc2cn(CCCCOc3cc(=O)oc4ccccc34)nn2)c(OC)c1` are 43%, 47%, 40% and “inactive”.
The corresponding values for `COc1cccc(/C=C/C(=O)/C=C/c2ccc(OCc3cn(CCCCOc4cc(=O)oc5ccccc45)nn3)c(OC)c2)c1` are 44%, 46%, 47% and “inactive”.
As for `COc1cc(/C=C/C(=O)/C=C/c2ccco2)ccc1OCc1cn(CCCCOc2cc(=O)oc3ccccc23)nn1`, the inhibition of growth at 50 µM in experiment [1] was 47%; in experiment [2] it was 43%; in experiment [3] it was 49%. For the same molecule, in the experiment on PC-3, the “growth inhibition (GI)” value was “inactive”.
On the same counts, the results for `COc1ccc(/C=C/C(=O)/C=C/c2ccc(OCc3cn(CCCCCOc4cc(=O)oc5ccccc45)nn3)c(OC)c2)cc1OC` are 45%, 43%, 47% and “inactive”.
The corresponding values for `COc1cc(/C=C/C(=O)/C=C/c2cccs2)ccc1OCc1cn(CCCOc2cc(=O)oc3ccccc23)nn1` are 58%, 55%, 54% and “inactive”.
The corresponding values for `COc1ccc(/C=C/C(=O)/C=C/c2ccc(OCc3cn(CCCCCOc4cc(=O)oc5ccccc45)nn3)c(OC)c2)cc1` are 35%, 30%, 39% and “inactive”.
Consider `COc1ccccc1/C=C/C(=O)/C=C/c1ccc(OCc2cn(CCCCCOc3cc(=O)oc4ccccc34)nn2)c(OC)c1`, for which the inhibition of growth at 50 µM in experiment [1] was 33%; in experiment [2], 30%; in experiment [3], 37%. In addition, the “growth inhibition (GI)” value with PC-3 is “inactive”.
On the same counts, the results for `COc1cc(/C=C/C(=O)/C=C/c2cccc3ccccc23)ccc1OCc1cn(CCCCOc2cc(=O)oc3ccccc23)nn1` are 56%, 50%, 54% and “inactive”.
For `COc1cc(/C=C/C(=O)/C=C/c2cccc3ccccc23)ccc1OCc1cn(CCCCCOc2cc(=O)oc3ccccc23)nn1`, the figures for the inhibition of growth at 50 µM in experiment [1], in experiment [2] and in experiment [3] were 42%, 40% and 44%, respectively. Also, in the experiment on PC-3, the “growth inhibition (GI)” value is “inactive”.
Take `COc1ccc(/C=C/C(=O)/C=C/c2ccc(OCc3cn(CCCOc4cc(=O)oc5ccccc45)nn3)c(OC)c2)cc1`: the inhibition of growth at 50 µM in experiment [1] is 54%; in experiment [2], 53%; in experiment [3], 56%. Besides, the “growth inhibition (GI)” value with PC-3 is “inactive”.
The corresponding values for `COc1ccc(/C=C/C(=O)/C=C/c2ccc(OCc3cn(CCCCOc4cc(=O)oc5ccccc45)nn3)c(OC)c2)cc1OC` are 55%, 53%, 59% and “inactive”.
`COc1cc(/C=C/C(=O)/C=C/c2cc(OC)c(OC)c(OC)c2)ccc1OCc1cn(CCCCCOc2cc(=O)oc3ccccc23)nn1`: the results for the inhibition of growth at 50 µM in experiment [1], in experiment [2] and in experiment [3] were 53%, 51% and 55%, respectively. For the same molecule, the “growth inhibition (GI)” value in the experiment on PC-3 is “inactive”.
For `COc1cc(/C=C/C(=O)/C=C/c2ccccc2)ccc1OCc1cn(CCOc2cc(=O)oc3ccccc23)nn1`, the inhibition of growth at 50 µM is 56% in experiment [1], 54% in experiment [2], 61% in experiment [3] and 10% in experiment [4].
For `COc1cc(/C=C/C(=O)/C=C/c2ccccc2)ccc1OCc1cn(CCCCOc2cc(=O)oc3ccccc23)nn1`, the figures for the inhibition of growth at 50 µM in experiment [1], in experiment [2] and in experiment [3] were 34%, 31% and 36%, respectively. Further, in the experiment with PC-3, the “growth inhibition (GI)” value is “inactive”.
The corresponding values for `COc1cc(/C=C/C(=O)/C=C/c2ccccc2)ccc1OCc1cn(CCCCCOc2cc(=O)oc3ccccc23)nn1` are 24%, 22%, 26% and “inactive”.
With `COc1cccc(/C=C/C(=O)/C=C/c2ccc(OCc3cn(CCCOc4cc(=O)oc5ccccc45)nn3)c(OC)c2)c1`, the values for the inhibition of growth at 50 µM in experiment [1], in experiment [2] and in experiment [3] were 55%, 52% and 58%, respectively. For the same molecule, the “growth inhibition (GI)” value in the experiment with PC-3 is “inactive”.
As for `COc1ccc(/C=C/C(=O)/C=C/c2ccc(OCc3cn(CCCCOc4cc(=O)oc5ccccc45)nn3)c(OC)c2)cc1`, the results for the inhibition of growth at 50 µM in experiment [1], in experiment [2] and in experiment [3] were 40%, 49% and 45%, respectively. In addition, the “growth inhibition (GI)” value with PC-3 is “inactive”.
On the same counts, the results for `COc1cc(/C=C/C(=O)/C=C/c2ccco2)ccc1OCc1cn(CCCCCOc2cc(=O)oc3ccccc23)nn1` are 37%, 33%, 39% and “inactive”.
For the molecule `COc1cc(/C=C/C(=O)/C=C/c2ccccc2)ccc1OCc1cn(CCCOc2cc(=O)oc3ccccc23)nn1`, the inhibition of growth at 50 µM amounted to 45% in experiment [1], 43% in experiment [2] and 48% in experiment [3]. For the same molecule, in the experiment on PC-3, the “growth inhibition (GI)” value is “inactive”.
In the case of `COc1cccc(/C=C/C(=O)/C=C/c2ccc(OCc3cn(CCCCCOc4cc(=O)oc5ccccc45)nn3)c(OC)c2)c1`, the inhibition of growth at 50 µM in experiment [1] came out at 36%; in experiment [2], 34%; in experiment [3] it was 37%. Moreover, in the experiment on PC-3, the “growth inhibition (GI)” value was “inactive”.
As for `COc1cc(/C=C/C(=O)/C=C/c2cccs2)ccc1OCc1cn(CCCCOc2cc(=O)oc3ccccc23)nn1`, the inhibition of growth at 50 µM was found to be 41% in experiment [1], 40% in experiment [2] and 44% in experiment [3]. For the same molecule, the “growth inhibition (GI)” value with PC-3 is “inactive”.
